From PubChem BioAssay
Hits are enriched below; roughly 2.9% of the tested compounds scored in any of these assays.
DENV2 CPE rescue – inhibitors of DENV2 cytopathic effect, primary screen, cell-based, plate reader, single concentration; AID 651640, 2012; CPE inhibition, % at 9.99 µM; actives 1.7% (n = 350,000); DENV2-infected cells, cytopathic effect rescue; in the data active = CPE inhibition above about 20%, passing the limit was not always enough; inconclusive = no clear call, values can overlap the other calls; tested in BHK-21 cells;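 note: 0% = median of neutral control wells and 100% = median of positive control wells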
SIRT5 inh – SIRT5 desuccinylase inhibitors, primary screen, biochemical, fluorescence imaging, single point, set 5; actives 1.1% (n = 330,000); Purified SirT5, succinyl-peptide AMC, trypsin-coupled fluorescence; inhibition, % at 15 µM; in the data active = inhibition above about 15%; inconclusive = no clear call, values can overlap the other calls
Target sequence (Q9NXA8 whole entry, looked up): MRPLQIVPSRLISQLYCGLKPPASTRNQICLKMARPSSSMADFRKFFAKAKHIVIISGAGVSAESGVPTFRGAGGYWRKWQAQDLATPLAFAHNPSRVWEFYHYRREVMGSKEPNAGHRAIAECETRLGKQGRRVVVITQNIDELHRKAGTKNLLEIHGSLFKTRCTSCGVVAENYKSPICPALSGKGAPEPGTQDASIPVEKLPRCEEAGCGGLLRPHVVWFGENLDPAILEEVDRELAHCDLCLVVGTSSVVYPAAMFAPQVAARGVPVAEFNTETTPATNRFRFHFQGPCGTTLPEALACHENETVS
S100A4 inh HTS – inhibitors of S100A4-myosin IIA peptide binding, primary screen, biochemical, fluorescence polarization, TAMRA-MyoIIA peptide | Protein S100-A4 (Homo sapiens), P26447 | inhibition, % at 10.7 µM | actives 0.14% (n = 360,000);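 active = mean inhibition of at least 70% across replicates, with every replicate also reaching that level; inconclusive = mean inhibition reaches 70% but some replicates fall short; inactive = mean inhibition below 70%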
Target sequence (P26447 whole entry, looked up): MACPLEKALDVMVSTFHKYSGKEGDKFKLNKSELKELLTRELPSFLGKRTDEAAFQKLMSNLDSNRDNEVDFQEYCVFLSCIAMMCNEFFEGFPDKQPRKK
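Material: S100A4 monomer protein / Buffer or medium: 50 mM HEPES pH 7.2, 10 mM CaCl2, 100 mM KCl / Times: 5 min incubation before reading / Benchmarks: neutral control DMSO, positive control TFP / Reagent: labelled myosin peptide probe, 5 nM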
PGC1a acetyl inh – inhibitors of PGC1a acetylation signal, primary screen, cell-based, U2OS, AlphaScreen, inhibitor mode; AlphaScreen anti-acetyl-lysine; with virally co-expressed GCN5 acetyltransferase; inhibition, % at 15.6 µM; actives 0.17% (n = 350,000);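 active = every replicate shows inhibition of at least 40%; inconclusive = mean inhibition at least 40% but some replicate below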;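 note: 0% = neutral control wells and 100% = positive control wells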
C2C12 statin – suppressors of statin myotoxicity in C2C12 myotubes, primary screen, cell-based, single point, plate reader; C2C12 myotubes + simvastatin, ATP luminescence, 48 h; scaled: DMSO 0, geranylgeraniol control 100; rescue of ATP level, % at 7.49 µM; actives 0.78% (n = 330,000);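 active = mean ATP rescue above about 67%, or every replicate alone reaching that limit, limit read from the data, passing the limit was not always enough; inconclusive = no clear call, values can overlap the other calls; inactive = mean under the limit and some replicate under it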;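 note: myotubes were challenged with 10 µM simvastatin during compound exposure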
An asterisk follows results filed as active; ? = inconclusive; nt = no result shown.

SMILES	DENV2 CPE rescue	SIRT5 inh	S100A4 inh HTS	PGC1a acetyl inh	C2C12 statin
CCN(CCCNC(=O)C1CCC(=O)N1Cc1ccc(C)cc1)c1cccc(C)c1 (centres undefined)	nt	17*	1	nt	3
Cn1c(=O)c([N+](=O)[O-])c(NCc2ccccc2)c2ccccc21	nt	nt	nt	5	122*
Cc1ccc(S(=O)(=O)Nc2ccc3c(c2)CC(=O)N([C@H](C)CO)C[C@@H](C)[C@@H](CN(C)CC2CCCCC2)O3)cc1	16	11	3	5	34
C[C@H](CO)N1C[C@H](C)[C@@H](CN(C)C(=O)NC2CCCCC2)Oc2c(NC(=O)C3CC3)cccc2C1=O	-1	-2	9	-7	-25
O=C(Nc1ccc2c(c1)[C@@H]1C[C@@H](CC(=O)N3CCCCC3)O[C@@H](CO)[C@@H]1O2)NC1CCCC1	10	0	15	-5	-11
COc1cc(Nc2ccn3nc(-c4ccccc4Cl)cc3n2)cc(OC)c1OC	30*	6	3	nt	3
CCC(=O)N(C)C[C@H]1Oc2ncc(-c3ccc(C(=O)N(C)C)cc3)cc2C(=O)N([C@@H](C)CO)C[C@@H]1C	7	-18	1	10	-2
Cc1ccc2c(c1)c1c3n2CCN(C(=O)C2CC2)C3CCC1 (centres undefined)	54*	0	0	-3	-13
COc1ccc2c3c(cccc13)C(=O)CC2	?	1	166*	nt	nt
CN(C)c1ccc(/C=C/C=C2/SC(=S)N(c3ccccc3)C2=O)cc1	nt	nt	nt	5	70*
COc1ccccc1NC(=O)C[C@H]1CC[C@H]2[C@@H](COc3ccc(NS(C)(=O)=O)cc3C(=O)N2C)O1	?	1	-4	nt	-12
CO[C@H]1CN(C)C(=O)c2cc(NS(=O)(=O)c3ccccc3)ccc2OC[C@H](C)N(C)C[C@H]1C	27*	1	6	nt	5
COc1ccc(N2Nc3n[nH]c(N)c3N2)cc1	nt	nt	nt	4	106*
CCC(=O)N1CCc2cc(S(=O)(=O)CCC(=O)N3CCc4ccccc4C3)ccc21	nt	nt	nt	-3	76*
C[C@H](CO)N1C[C@H](C)[C@H](CN(C)S(=O)(=O)c2cn(C)cn2)Oc2ccc(NC(=O)CCCCCC(=O)Nc3ccccc3N)cc2CC1=O	0	nt	-6	-2	-15
CC(O)[C@H]1CNC(=S)N1CCc1cccc(F)c1 (some centres undefined)	-6	-1	1	-2	6
C[C@@H]1CN([C@@H](C)CO)C(=O)c2cc(NC(=O)NC3CCCCC3)ccc2O[C@@H](C)CCCCO[C@@H]1CN(C)S(=O)(=O)c1ccccc1	0	6	-8	-10	nt
CC(=O)/C(C#N)=C1\NC(=O)C(Cc2cc(Cl)ccc2Cl)S1 (centres undefined)	57*	2	-7	16	nt
CN1/C(=C\C=C(C#N)C#N)C(C)(C)c2ccccc21	4	0	160*	-12	-7
C[C@@H]1CN([C@H](C)CO)C(=O)c2cccc(NC(=O)C3CCOCC3)c2O[C@H]1CN(C)Cc1ccc(Oc2ccccc2)cc1	25*	4	14	6	-17
C[C@H](CO)N1C[C@H](C)[C@@H](CN(C)C(=O)NC2CCCCC2)Oc2ccc(NC(=O)CCC(F)(F)F)cc2CC1=O	32*	-2	17	5	21
O=C(C[C@@H]1CC[C@H](NS(=O)(=O)c2ccc(F)cc2)[C@@H](CO)O1)NCc1ccncn1	4	-7	3	3	1
COc1ccccc1-c1ccc2c(c1)O[C@@H](CN(C)S(=O)(=O)c1ccccc1)[C@@H](C)CN([C@H](C)CO)S2(=O)=O	2	4	-1	-22	-88
N#C[C@H]1[C@H](c2ccc(C#Cc3ccccc3F)cc2)[C@@H](CO)N1C(=O)C1CCCC1	4	0	-5	-23	nt
C[C@H](CO)N1C[C@H](C)[C@H](CN(C)C(=O)NC2CCCCC2)Oc2cc(/C=C/c3ccccc3)ccc2S1(=O)=O	1	25*	-3	6	17
C[C@@H]1CN([C@@H](C)CO)C(=O)c2cc(C#CC3CCCCC3)cnc2O[C@H]1CN(C)C(=O)c1ccncc1	9	0	-25	-3	nt
